Test results reported in ChEMBL document CHEMBL4138107, “The discovery of novel, potent ERR-alpha inverse agonists for the treatment of triple negative breast cancer” (Eur J Med Chem, 2017).
Calls of active or inactive are those of the source. No cut-off for these calls is given here.

Experiments:
[1] = target: T1, Steroid hormone receptor ERR1 (Homo sapiens, UniProt P11474); test: Inverse agonist activity at GAL4-DNA binding domain-fused human ERRalpha ligand binding domain expressed in HEK293 cells assessed as inhibition of transcriptional activity after 48 hrs by luciferase reporter gene assay; format: cell-based
T1 sequence (P11474 whole entry): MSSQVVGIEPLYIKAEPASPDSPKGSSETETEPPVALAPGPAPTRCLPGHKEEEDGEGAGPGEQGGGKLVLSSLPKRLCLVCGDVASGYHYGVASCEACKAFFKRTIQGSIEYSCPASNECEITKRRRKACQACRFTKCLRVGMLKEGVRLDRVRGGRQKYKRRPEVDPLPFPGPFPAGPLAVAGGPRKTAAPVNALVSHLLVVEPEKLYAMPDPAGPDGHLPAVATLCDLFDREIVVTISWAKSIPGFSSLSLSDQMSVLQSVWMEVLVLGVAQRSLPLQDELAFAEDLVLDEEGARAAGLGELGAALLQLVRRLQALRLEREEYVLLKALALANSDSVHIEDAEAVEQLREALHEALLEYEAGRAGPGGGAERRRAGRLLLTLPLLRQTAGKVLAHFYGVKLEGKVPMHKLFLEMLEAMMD
In short: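 HEK293 cells at 1×10⁵/well in DMEM with 10% FBS, transfected at 70-80% confluency. Per well: 20 ng GAL4-DBD-ERRα-LBD, 20 ng UAS-Luc reporter and 5 ng pRL-TK control. After 6 h at 37°C, vehicle (0.05% DMSO) or compound added for 48 h. Dual-luciferase read-out.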

MDA-MB-231 [2] = test: Antitumor activity against human MDA-MB-231 cells xenografted in BALB/c nude mouse assessed as tumor size at 30 mg/kg administered every other day for 28 days measured after 30 days relative to control; format: functional
In short: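 MDA-MB-231 cells suspended in PBS injected subcutaneously into the right flank of 6-week-old BALB/c nude mice. Once tumors averaged >100 mm³, mice were randomized into groups of 10 and given vehicle, test compound or cyclophosphamide 30 mg/kg, dosed every other day. Mice were weighed 3 times weekly. Tumor volume = length × width² × 0.5 and was compared with the vehicle group.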

MDA-MB-231 [3] = test: Antiproliferative activity against ER deficient human MDA-MB-231 cells after 48 hrs by CCK-8 assay; format: functional, cell-based; details: MDA-MB-231, 48 h
In short: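 Cells seeded in 96-well plates and cultured overnight, then exposed to a range of compound concentrations for 48 h. CCK-8 reagent added and incubated 2 h at 37°C. Read-out is optical density at 450 nm. MDA-MB-231 maintained in L-15 with 10% FBS, L-glutamine, sodium pyruvate, pen/strep at 37°C, 5% CO2.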

MDA-MB-435 = test: Antiproliferative activity against ER deficient human MDA-MB-435 cells after 48 hrs by CCK-8 assay; format: functional, cell-based; details: MDA-MB-435, 48 h
T47D = test: Antiproliferative activity against human T47D cells harboring ER after 48 hrs by CCK-8 assay; format: functional, cell-based
MCF7 = test: Antiproliferative activity against human MCF7 cells harboring ER after 48 hrs by CCK-8 assay; format: functional, cell-based; details: MCF7, 48 h
HeLa = test: Antiproliferative activity against human HeLa cells after 48 hrs by CCK-8 assay; format: functional, cell-based
PC-3 = test: Antiproliferative activity against human PC3 cells after 48 hrs by CCK-8 assay; format: functional, cell-based; details: PC-3, 48 h
LNCaP = test: Antiproliferative activity against human LNCAP cells after 48 hrs by CCK-8 assay; format: functional, cell-based
A549 = test: Antiproliferative activity against human A549 cells after 48 hrs by CCK-8 assay; format: functional, cell-based; details: A549, 48 h
MDA-MB-231 [4] = test: Inhibition of cell migration in human MDA-MB-231 cells […] by crystal violet staining-based transwell assay; format: functional
MDA-MB-231 [5] = test: Induction of ROS generation in human MDA-MB-231 cells after 24 hrs by DCFH-DA staining based fluorescence assay; format: functional, cell-based
In short: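 MDA-MB-231 cells in 96-well plates pretreated with 1-30 µmol/l compound for 24 h at 37 °C. Then loaded with DCFH-DA (10 µmol/l) for 30 min. Fluorescence read at ex 488/em 535 nm on a plate reader and expressed relative to untreated cells. Mean ± SEM, n=4.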

[6] = target: T2, Steroid hormone receptor ERR1 (Homo sapiens) (UniProt P11474); test: Inverse agonist activity at ERRalpha in human MDA-MB-231 cells assessed as down regulation of PGC-1alpha mRNA expression at 5 to 10 uM after 48 hrs by qRT-PCR analysis; format: cell-based
T2 sequence (whole entry): T1 sequence (P11474 whole entry)
In short: (§1)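 MDA-MB-231 cells in 6-well plates at […]. Exposed to vehicle (DMSO) or compound for 48 h, then mRNA of ERRα target genes (PGC-1α, PDK4, osteopontin/SPP1, pS2/TFF1) quantified by real-time RT-PCR. Mean ± S.E.M. of three independent experiments.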

[7] = target: T2, Steroid hormone receptor ERR1 (Homo sapiens); test: Inverse agonist activity at ERRalpha in human MDA-MB-231 cells assessed as down regulation of PDK4 mRNA expression at 5 to 10 uM after 48 hrs by qRT-PCR analysis; format: cell-based; in short: as §1
[8] = target: T2, Steroid hormone receptor ERR1 (Homo sapiens); test: Inverse agonist activity at ERRalpha in human MDA-MB-231 cells assessed as down regulation of osteopontin mRNA expression at 5 to 10 uM after 48 hrs by qRT-PCR analysis; format: cell-based; in short: as §1
[9] = target: T2, Steroid hormone receptor ERR1 (Homo sapiens); test: Inverse agonist activity at ERRalpha in human MDA-MB-231 cells assessed as down regulation of pS2 mRNA expression at 5 to 10 uM after 48 hrs by qRT-PCR analysis; format: cell-based; in short: as §1
[10] = target: T2, Steroid hormone receptor ERR1 (Homo sapiens); test: (§2) Inhibition of fluorescein-labeled PGC-1alpha binding to GAL4-DNA binding domain-fused human ERRalpha ligand binding domain expressed in HEK293 cells in presence of terbium chelate by TR-FRET assay; format: cell-based
[11] = target: T1, Steroid hormone receptor ERR1; test: as §2; format: cell-based
MDA-MB-231 [12] = test: Antitumor activity against human MDA-MB-231 cells xenografted in BALB/c nude mouse assessed as tumor volume at 30 mg/kg administered every other day for 28 days and measured after 30 days (reference value: 1500 mm3); format: functional
MDA-MB-231 [13] = test: Effect on steady state ERRalpha mRNA expression in human MDA-MB-231 cells at 5 to 10 uM after 48 hrs by qRT-PCR analysis; format: ADME, cell-based; details: mda-mb-231, 48 h
MDA-MB-231 [14] = test: Antitumor activity against human MDA-MB-231 cells xenografted in BALB/c nude mouse assessed as reduction in tumor growth at 30 to 100 mg/kg administered every other day […]; format: functional, organism-based
MDA-MB-231 [15] = test: Cell migration rate in human MDA-MB-231 cells at 5 uM after 48 hrs by crystal violet staining-based transwell assay relative to control; details: MDA-MB-231, 48 h
MDA-MB-231 [16] = test: Cell migration rate in human MDA-MB-231 cells at 10 uM after 48 hrs by crystal violet staining-based transwell assay relative to control; details: MDA-MB-231, 48 h
MDA-MB-231 [17] = test: Cell migration rate in human MDA-MB-231 cells at 20 uM after 48 hrs by crystal violet staining-based transwell assay relative to control; details: MDA-MB-231, 48 h
MDA-MB-231 [18] = test: Induction of apoptosis in human in human MDA-MB-231 cells at 10 uM after 48 hrs by Annexin V-FITC staining based fluorescence microscopic analysis

CCOc1cc(NS(C)(=O)=O)c(OCC)cc1CNC(=O)Nc1ccccc1
IC50 [1]: 21.1 µM

CCOc1cc(NS(C)(=O)=O)c(OCC)cc1CNC(=O)Nc1ccc(OCC)c(C(=O)NCc2ccccc2)c1
IC50 [1]: 3.81 µM

CCOc1cc(NS(C)(=O)=O)c(OCC)cc1CNC(=O)Nc1ccc(OCC)c(C(=O)Nc2cccc(OC)c2)c1
IC50 [1]: 4.23 µM

O=P1(N(CCCl)CCCl)NCCCO1 (centres undefined) [CYCLOPHOSPHAMIDE ANHYDROUS]
Activity (MDA-MB-231 [2]): 50.1%

CCOc1cc(NS(C)(=O)=O)c(OCC)cc1CNC(=O)Nc1ccc(OCc2ccccc2)c(C(=O)OC)c1
IC50 [1]: 4.06 µM

CCOc1cc(NS(C)(=O)=O)c(OCC)cc1CNC(=O)Nc1ccc(OCC)c(C(=O)Nc2ccccc2)c1
IC50 [1]: 3.72 µM

CCOc1cc(NS(C)(=O)=O)c(OCC)cc1CNC(=O)Nc1ccc(OCC)c(C(=O)Nc2ccc(C)cc2)c1
IC50 [1]: 3.04 µM

CCOc1cc(NS(C)(=O)=O)c(OCC)cc1CNC(=O)Nc1ccc(OCC)c(C(=O)NCc2ccc(OC)cc2)c1
IC50 [1]: 1.9 µM
IC50 (MDA-MB-231 [3]): 1.46 µM
IC50 (MDA-MB-435): 2.53 µM
IC50 (T47D): 8.31 µM
IC50 (MCF7): 14.1 µM
IC50 (HeLa): 6.25 µM
IC50 (PC-3): 5.01 µM
IC50 (LNCaP): 11.4 µM
IC50 (A549): 4.84 µM
inhibition (MDA-MB-231 [4]): Dose-dependent effect
Activity (MDA-MB-231 [5]): Active
Activity [6]: Active
Activity [7]: Active
Activity [8]: Active
Activity [9]: Active
inhibition [10]: Dose-dependent effect
IC50 [11]: 0.61 µM
Activity (MDA-MB-231 [2]): 40.9%
Activity (MDA-MB-231 [12]): 720 mm3
Activity (MDA-MB-231 [13]): Non-Toxic
TGI (MDA-MB-231 [14]): Active
migration rate % at 5 µM (MDA-MB-231 [15]): 53.2%
migration rate % at 10 µM (MDA-MB-231 [16]): 39.3%
migration rate % at 20 µM (MDA-MB-231 [17]): 17.8%
Activity (MDA-MB-231 [18]): Active

CCOc1cc(NS(C)(=O)=O)c(OCC)cc1CNC(=O)Nc1ccc(OCC)c(C(=O)NC(C)C)c1
IC50 [1]: 3.48 µM

CCCCOc1ccc(NC(=O)NCc2cc(OCC)c(NS(C)(=O)=O)cc2OCC)cc1C(=O)OC
IC50 [1]: 3.43 µM
